Results reported in ChEMBL document CHEMBL4765386, “Discovery of tertiary amide derivatives incorporating benzothiazole moiety as anti-gastric cancer agents in vitro via inhibiting tubulin polymerization and activating the Hippo signaling pathway” (Eur J Med Chem, 2020).
The source made the active and inactive calls. No cut-off for these calls is given here.

Legend:
[1] = system: HCT-116; experiment: Antiproliferative activity against human HCT-116 cells assessed as reduction in cell viability incubated for 48 hrs by MTT assay; format: functional, cell-based; conditions: HCT-116, 48 h
Procedure, shortened: (§1)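 MTT assay. 5,000 cells per well in RPMI-1640 with 10% FBS and penicillin/streptomycin at 37 °C, 5% CO2. Compound added 24 h after seeding and left for 48 h. MTT was then added for 4 h at 37 °C, formazan dissolved in DMSO and absorbance read at 490 nm. IC50 calculated from three independent experiments.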

[2] = system: GES1; experiment: Cytotoxicity against human GES1 cells assessed as reduction in cell viability at 60 nmol/L incubated for 48 hrs by MTT assay; format: functional; conditions: GES1, read-out: INH
Procedure, shortened: (§2)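 MTT viability in gastric cell lines grown in RPMI-1640 with 10% FBS at 37 °C, 5% CO2. Compound at 20, 40 and 60 nM for 48 h, starting 24 h after seeding 5,000 cells per well. MTT for 4 h, formazan dissolved in DMSO, absorbance at 490 nm. Inhibition expressed relative to control.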

[3] = system: MGC-803; experiment: Induction of apoptosis in human MGC-803 cells assessed as downregulation of XIAP at 20 to 60 nM incubated for 48 hrs by Western blot analysis; format: functional, cell-based; conditions: dose 20-60 nM
Procedure, shortened: (§3)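 Western blot on MGC-803 and SGC-7901 cells given 20, 40 and 60 nM compound or DMSO for 48 h. Denatured lysates were run on SDS-PAGE and transferred to PVDF, then probed with primary and secondary antibodies to detect apoptosis-related proteins.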

[4] = system: SGC-7901; experiment: Induction of apoptosis in human SGC-7901 cells assessed as downregulation of c-IAP2 at 20 to 60 nM incubated for 48 hrs by Western blot analysis; format: functional, cell-based; conditions: dose 20-60 nM
Procedure, shortened: (§4)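 Cells grown in RPMI-1640 with 10% FBS, penicillin/streptomycin at 37 °C, 5% CO2. Exposure to 20, 40 or 60 nM for 48 h alongside DMSO control. Lysates denatured, resolved by SDS-PAGE, transferred to PVDF, blocked, then probed with primary and secondary antibodies.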

[5] = system: MGC-803; experiment: Induction of apoptosis in human MGC-803 cells assessed as upregulation of Noxa at 20 to 60 nM incubated for 48 hrs by Western blot analysis; format: functional, cell-based; conditions: dose 20-60 nM; procedure, shortened: as §3
[6] = system: SGC-7901; experiment: Induction of apoptosis in human SGC-7901 cells assessed as late apoptotic cells at 60 nM incubated for 48 hrs by annexin V-FITC and PI staining based flow cytometry analysis (reference value: 2.4 %); format: functional
[7] = system: SGC-7901; experiment: Induction of apoptosis in human SGC-7901 cells assessed as upregulation of Bax at 20 to 60 nM incubated for 48 hrs by Western blot analysis; format: functional, cell-based; conditions: dose 20-60 nM; procedure, shortened: as §4
[8] = system: SGC-7901; experiment: Displacement of EBI from beta-tubulin in human SGC-7901 cells assessed as reduction in tubulin adduct formation incubated for 2 hrs followed by EBI addition and measured after 2 hrs by Western blot analysis; format: cell-based; conditions: dose 0.25-2.5 µM, time 4.0 hrs
Procedure, shortened: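 EBI competition assay. […] EBI was then added at […] as printed for another 2 h. Harvested cells were immunoblotted with anti-β-tubulin antibody to detect β-tubulin and the alkylated β-tubulin adduct.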

[9] = system: MGC-803; experiment: Induction of cell cycle arrest in human MGC-803 cells assessed as upregulation of Histone-H3 Ser10 at 20 to 60 nM incubated for 48 hrs by Western blot analysis; format: functional, cell-based; conditions: dose 20-60 nM; procedure, shortened: as §4
[10] = system: MGC-803; experiment: Antiproliferative activity against human MGC-803 cells assessed as reduction in cell viability incubated for 48 hrs by MTT assay; format: functional, cell-based; conditions: MGC-803, 48 h
Procedure, shortened: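 MTT assay. Compound added 24 h after seeding and left for 48 h. MTT was then added for 4 h at 37 °C, formazan dissolved in DMSO and absorbance read at 490 nm. IC50 calculated from three independent experiments.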

[11] = system: SGC-7901; experiment: Induction of apoptosis in human SGC-7901 cells assessed as upregulation of DR5 at 20 to 60 nM incubated for 48 hrs by Western blot analysis; format: functional, cell-based; conditions: dose 20-60 nM; procedure, shortened: as §4
[12] = system: MGC-803; experiment: Induction of cell cycle arrest in human MGC-803 cells assessed as increase in G2/M phase accumulation incubated for 24 hrs by PI staining based flow cytometry analysis; format: functional; conditions: dose 20-60 nM
Procedure, shortened: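 Cells in RPMI-1640/10% FBS at 37 °C, 5% CO2, exposed to 20, 40 and 60 nM for 24 h before flow cytometric cell-cycle distribution analysis.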

[13] = system: SGC-7901; experiment: Induction of apoptosis in human SGC-7901 cells assessed as late apoptotic cells at 20 nM incubated for 48 hrs by annexin V-FITC and PI staining based flow cytometry analysis (reference value: 2.4 %); format: functional
[14] = system: SGC-7901; experiment: Induction of apoptosis in human SGC-7901 cells assessed as upregulation of t-Bid at 20 to 60 nM incubated for 48 hrs by Western blot analysis; format: functional, cell-based; conditions: dose 20-60 nM; procedure, shortened: as §4
[15] = system: SGC-7901; experiment: Activation of Hippo signaling pathway in human SGC-7901 cells assessed as decrease in c-MYC expression incubated for 48 hrs by Western blot analysis; format: cell-based; conditions: filed as activator, dose 20-60 nM
Procedure, shortened: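 Western blot on gastric cancer cells exposed to compound or DMSO at 20, 40 and 60 nM for 48 h. Cells were lysed, then the denatured lysates were separated by SDS-PAGE and transferred to PVDF. Membranes were blocked and probed with primary and then secondary antibodies. Hippo pathway proteins were detected.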

[16] = system: SGC-7901; experiment: Induction of apoptosis in human SGC-7901 cells assessed as early apoptotic cells at 20 nM incubated for 48 hrs by annexin V-FITC and PI staining based flow cytometry analysis (reference value: 1.4 %); format: functional
[17] = system: SGC-7901; experiment: Induction of apoptosis in human SGC-7901 cells assessed as late apoptotic cells at 40 nM incubated for 48 hrs by annexin V-FITC and PI staining based flow cytometry analysis (reference value: 2.4 %); format: functional
[18] = system: MGC-803; experiment: Induction of apoptosis in human MGC-803 cells assessed as increase in caspase-3 cleavage at 20 to 60 nM incubated for 48 hrs by Western blot analysis; format: functional, cell-based; conditions: dose 20-60 nM; procedure, shortened: as §3
[19] = system: SGC-7901; experiment: Antiproliferative activity against human SGC-7901 cells assessed as reduction in cell viability incubated for 48 hrs by MTT assay; format: functional, cell-based; conditions: SGC-7901, 48 h; procedure, shortened: as §1
[20] = system: MGC-803; experiment: Induction of apoptosis in human MGC-803 cells assessed as increase in caspase-9 cleavage at 20 to 60 nM incubated for 48 hrs by Western blot analysis; format: functional, cell-based; conditions: dose 20-60 nM; procedure, shortened: as §3
[21] = system: SGC-7901; experiment: Induction of cell cycle arrest in human SGC-7901 cells assessed as downregulation of Cyclin B1 at 20 to 60 nM incubated for 48 hrs by Western blot analysis; format: functional, cell-based; conditions: dose 20-60 nM; procedure, shortened: as §4
[22] = system: MGC-803; experiment: Inhibition of colony formation in human MGC-803 cells at 20 to 60 nM incubated for 7 days by crystal violet staining based assay; format: functional, cell-based; conditions: dose 20-60 nM, time 7.0 day
Procedure, shortened: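 Cells maintained in RPMI-1640 with 10% FBS at 37 °C, 5% CO2; incubated with 20, 40 and 60 nM for 7 days before colony counting.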

[23] = system: MGC-803; experiment: Induction of apoptosis in human MGC-803 cells assessed as late apoptotic cells at 60 nM incubated for 48 hrs by annexin V-FITC and PI staining based flow cytometry analysis (reference value: 4.1 %); format: functional
[24] = system: SGC-7901; experiment: Induction of apoptosis in human SGC-7901 cells assessed as upregulation of Noxa at 20 to 60 nM incubated for 48 hrs by Western blot analysis; format: functional, cell-based; conditions: dose 20-60 nM; procedure, shortened: as §4
[25] = Antiproliferative activity against human SGC-7901 cells assessed as reduction in cell viability at 60 nmol/L incubated for 48 hrs by MTT assay relative to control; format: functional; conditions: SGC-7901, 48 h; procedure, shortened: as §2

For `COc1ccc(CN(C(=O)CSc2nc3ccccc3s2)c2cc(OC)c(OC)c(OC)c2)cc1O`, the IC50 [1] was 182 nM, the inhibition at 0.06 µM [2] was less than 20% and the Activity [3] was “Active”. The Activity [4] was “Active”, the Activity [5] was “Active” and the Activity [6] was 47.3%. The Activity [7] was “Active”, the inhibition [8] was “Dose-dependent effect” and the Activity [9] was “Active”. For the same molecule, the IC50 [10] was 35 nM, the Activity [11] was “Active” and the Activity [12] was “Dose-dependent effect”. The Activity [13] was 4.2%, the Activity [14] was “Active” and the Activity [15] was “Dose-dependent effect”. For the same molecule, the Activity [16] was 4.2%, the Activity [17] was 6.8% and the Activity [18] was “Active”. The IC50 [19] was 49 nM, the Activity [20] was “Active” and the Activity [21] was “Active”. For the same molecule, the Activity [22] was “Active”, the Activity [23] was 30.4% and the Activity [24] was “Active”. It also gave an inhibition at 0.06 µM [25] of 63%.
